Source: PubChem (several laboratories)
Compounds with a hit are over-represented: about 9.3% of the library has one in this group of screens.
tolC growth inh = growth inhibitors of E. coli tolC mutant, primary screen, strain BW25113 ΔtolC::kan, 384-well. hit rate 2.2% among 65,000. AID 573, 2007. growth inhibition, % at 10 µM (by protocol). OD615;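 active means growth inhibition at or above a cutoff equal to the mean over every tested compound plus 3 SD, cut at about 60% in these data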;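 further: growth measured after 20 h incubation at 37 °C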
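Material: E. coli BW25113 ΔtolC::kan, tolC deletion mutant strain. Measure: percent growth inhibition. Schedule: 37 °C, 20 h exposure. Doses: single-point testing at 10 µM. Signal: A615 absorbance measurement. Buffer or medium: kanamycin-containing LB broth (50 µg/mL).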
PostGolgi ctrl = growth inhibition of yeast control strain, primary screen, counter-screen for post-Golgi transport modulator project; efflux-deficient yeast background strain, growth absorbance A615, 16 h; inhibition, % at 10 µM; hit rate 5% among 98,000; AID 738, 2007
D1 mod = D1 CRE-luciferase signal change, two-sided – cell-based, HEK293 D1, dopamine EC30, D1 allosteric modulator project, primary screen; D(1A) dopamine receptor (Homo sapiens), P21728; hit rate 5.9% among 58,000; dopamine EC30 potentiation; actives deviate in either direction; B-score at 10 µM;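 active means luminescence count or its row- and column-corrected plate score outside the 99.7% band of the plate's sample wells, on either side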
hDAT+cocaine = changed hDAT dopamine uptake under cocaine IC80, either direction, primary screen, cocaine antagonist project, cell-based, LLC-PK1 hDAT, [14C]-dopamine uptake, MLSMR | LLC-PK1 hDAT cells, [14C]-dopamine uptake with cocaine IC80; actives deviate in either direction | hit rate 1.3% among 110,000 | B-score at 10 µM | AID 449768, 2010;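 active means Z score or B-score, a plate-position-corrected score, falls beyond the plate's 99.7% confidence bounds, in either direction; inactive means both scores lie inside the 99.7% bounds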;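 further: scored against the spread of the other compound wells on the same plate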
Target sequence (Q01959 whole entry, looked up): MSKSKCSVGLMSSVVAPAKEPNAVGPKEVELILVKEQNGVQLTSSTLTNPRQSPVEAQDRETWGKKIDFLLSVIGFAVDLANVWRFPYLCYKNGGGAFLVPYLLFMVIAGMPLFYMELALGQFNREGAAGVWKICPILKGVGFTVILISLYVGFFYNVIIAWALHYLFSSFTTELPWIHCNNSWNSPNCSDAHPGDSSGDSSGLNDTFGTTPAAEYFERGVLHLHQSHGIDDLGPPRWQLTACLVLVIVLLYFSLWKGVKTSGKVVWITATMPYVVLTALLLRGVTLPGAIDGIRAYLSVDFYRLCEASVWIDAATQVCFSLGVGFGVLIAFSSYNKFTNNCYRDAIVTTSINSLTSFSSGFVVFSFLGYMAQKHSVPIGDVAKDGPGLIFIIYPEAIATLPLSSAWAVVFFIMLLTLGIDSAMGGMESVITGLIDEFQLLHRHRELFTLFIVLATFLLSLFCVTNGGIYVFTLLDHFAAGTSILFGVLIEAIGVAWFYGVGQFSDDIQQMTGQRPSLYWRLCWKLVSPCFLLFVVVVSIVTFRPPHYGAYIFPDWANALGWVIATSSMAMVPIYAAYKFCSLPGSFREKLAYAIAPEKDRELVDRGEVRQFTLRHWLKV
PostGolgi yeast = phenotypic screen on post-Golgi transport, primary screen; AID 739, 2007; inhibition, % at 10 µM; hit rate 0.9% among 98,000; post-Golgi transport phenotypic cell assay;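 further: yeast cells grown in 1536-well plates; yeast grown about 18 h at 30C before absorbance read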
E coli WT exp = growth inhibitors of wild-type E. coli, primary screen, strain BW25113, expanded library, OD600; OD600 absorbance; growth inhibition, % at 100 µM; hit rate 0.15% among 98,000; AID 710, 2007;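 active means growth inhibition above about 50% at one test dose, limit read from the data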;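 further: growth measured after 20 h incubation at 37 °C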
* hit, by the source's call; · = no result given. Unless noted, no stated cut-off is given here; in the data, active means inhibition above about 30%; inactive means the rest.

SMILES	tolC growth inh	PostGolgi ctrl	D1 mod	hDAT+cocaine	PostGolgi yeast	E coli WT exp
COCC(C)n1c(C)cc(C(=O)COC(=O)c2c(NC(C)=O)sc(C)c2C)c1C (configuration not stated)	-5.6	·	1.64	-1.07	·	·
Cc1noc(C)c1C(=O)Nc1sc(C)c(-c2ccccc2)c1C#N	97.3*	27.6	-0.0825	-0.106	5.5	-4.0
COCCOC(=O)c1c(C)n(C)c2ccc(OC(=O)C3CC3)cc12	-3.5	7.4	1.41	-0.0736	-1.0	-3.0
COCCn1c(C)cc(C(=O)COC(=O)c2c(C)nn(Cc3ccccc3)c2C)c1C	43.5	0.1	·	0.794	-2.2	-16.0
CC(C)C[C@@H]1NC(=O)[C@H](C(C)C)NC(=O)c2cc([N+](=O)[O-])cc(I)c2OCC[C@@H](C(N)=O)NC1=O	·	·	·	-0.00103	·	·
Cc1cc(C)n(-c2ccc(C(=O)Nc3ccccn3)cc2)n1	7.4	-1.9	-4.13*	0.46	11.4	-6.0
CCOc1ccc(C2=C(C=Nc3c(C)n(C)n(-c4ccccc4)c3=O)C(c3ccc(F)cc3)c3ccccc3O2)cc1 (configuration not stated)	·	-5.3	·	-0.136	0.2	-11.0
O=C(Nc1cc(C(F)(F)F)ccc1-n1cncn1)c1ccc(Cl)cc1	·	22.9	·	-0.0427	10.2	-13.0
COc1cc(-c2nnc3sc(-c4cccnc4)nn23)cc(OC)c1OC	-3.9	·	1.54	·	·	·
Cc1c(CNC(=O)c2cnn3c2NC(c2ccc(Br)cc2)CC3C(F)(F)F)cnn1C (configuration not stated)	35.5	13.5	0.334	3.13*	-24.0	-26.0
CCn1c(N)c(C(=O)NC)sc1=S	-12.6	0.9	0.0919	-0.994	0.8	9.0
CN(CC(=O)NC1CCCCCCC1)S(=O)(=O)c1cccc2cccnc12	20.8	9.4	·	0.693	-0.6	2.0
Cn1c(Cc2cccs2)nnc1SC/C=C/c1ccccc1	11.3	52.2*	0.0882	0.55	-2.2	-1.0
O=C(Nc1ccccn1)c1ccc(NC(=O)c2ccco2)cc1	-31.9	35.0*	-1.7	0.121	4.2	-21.0
O=C(Nc1ccc2ccccc2c1)[C@@H]1C[C@H]1[C@@H](NP(=O)(c1ccccc1)c1ccccc1)c1ccccc1	·	·	·	0.352	·	·
O=C(NCC1CCCC(CNC(=O)N2CCc3ccccc32)C1)N1CCc2ccccc21 (configuration not stated)	·	27.0	·	2.36	8.8	-17.0
O=c1c(-c2ccccc2)[n+]([O-])c2ccccc2n1O	-12.5	-11.9	-1.16	-1.06	-0.3	12.0
Cc1sc(NC(=O)CN2CCOCC2)c(C(=O)c2ccccc2)c1C	·	7.2	·	1.08	34.9*	4.0
COc1ccc2cc(CN(Cc3ccco3)Cc3nnnn3C3CCCCC3)c(=O)[nH]c2c1	23.2	9.0	1.04	1.3	-5.3	-15.0
CN=C(Nc1ccccc1)SC1CC(=O)N(c2ccc(C(=O)OC)cc2)C1=O (configuration not stated)	·	36.8*	·	-0.323	4.8	-7.0
O=C(Nc1ccccc1Cl)c1ccccc1Oc1ccc(C(F)(F)F)cc1[N+](=O)[O-]	·	54.1*	·	0.418	-0.8	-18.0
O=C(COc1c(F)c(F)c(C(F)(F)F)c(F)c1F)Nc1ccc(N2CCOCC2)c(Cl)c1	100.0*	13.8	-0.055	·	-2.1	-21.0
CN1CCN(c2ncnc3c2cnn3-c2ccc(Cl)cc2)CC1	-14.2	23.8	-6.24*	-0.0322	1.1	9.0
COc1ccc(C[C@H]2CN3C(=NC[C@@H]3C(C)C)N2CCNC(=O)c2ccc(C)c(Br)c2)cc1	·	·	·	-3.15*	·	·
CCCCNc1c2c(nc3c(-c4ccccc4)c(C)nn13)CCC2	·	16.1	·	1.27	4.0	-13.0
SMILES	tolC growth inh	PostGolgi ctrl	D1 mod	hDAT+cocaine	PostGolgi yeast	E coli WT exp
c1ccc(CCN2CCN(c3ncnc4c3cnn4-c3ccccc3)CC2)cc1	65.7*	12.3	0.0306	2.18	-2.6	-23.0
COc1ccccc1C1SCCN1S(=O)(=O)c1cccc(C(F)(F)F)c1 (configuration not stated)	63.3*	-3.0	-0.346	-0.0189	-3.5	-18.0
CCn1c(N2CCN(C(=O)C34CC5CC(CC(C5)C3)C4)CC2)nc2ccccc21	64.7*	19.3	0.0507	-0.369	16.1	-2.0
CCc1nc(SCc2ccc(F)cc2)[nH]c(=O)c1C#N	·	·	·	-2.28	·	·
CC(=NC1CCCCC1)C1=C(O)c2ccccc2C1=O	21.9	·	-0.474	2.01*	·	·
O=C(C1CCCN(S(=O)(=O)c2cccc3cccnc23)C1)N1CCN(c2ccc(F)cc2)CC1 (configuration not stated)	3.7	1.6	-2.32*	-0.228	9.7	-10.0
Clc1ccc(COc2ccccn2)c(Cl)c1	5.2	9.4	·	-1.1	5.3	12.0
O=C(COc1ccc2ccccc2c1Br)N1CCN(c2ccccn2)CC1	92.7*	36.7*	-0.132	-0.0511	-14.3	-15.0
O=C(COc1ccc2ccccc2c1)Nc1cccc2cccnc12	·	13.6	·	-7.56*	-0.6	-5.0
Cc1cc(S(=O)(=O)N(Cc2ccccn2)Cc2ccco2)ccc1-n1cnnn1	14.2	-10.5	0.209	2.61*	7.0	-3.0
CN=C1S/C(=C\c2cc(C)n(-c3ccccc3F)c2C)C(=O)N1C	·	20.8	·	-0.0639	-4.2	-6.0
N#Cc1cccc(-c2cn(S(=O)(=O)c3ccc(Cl)cc3)nc2N)c1	0.0	31.3*	-0.65	-0.0597	-7.1	0.0
Cc1ccc(C(=O)C2=C(O)C(=O)N(Cc3ccccc3)C2c2cccnc2)o1 (configuration not stated)	13.6	-0.7	-1.52	0.467	-4.7	3.0
O=C(Nc1ccc(-c2noc(CCc3ccccc3)n2)cc1)c1cccnc1	-15.9	8.8	-1.29	0.634	-2.9	-6.0
O=C(CN1CCC(O)CC1)N1c2ccccc2C=Cc2ccccc21	16.9	12.2	0.339	0.855	0.3	-1.0
Cc1ccc(-n2nc3ccc(N)cc3n2)cc1	11.9	9.4	-4.44*	-0.188	-8.6	-4.0
Cn1c(Br)nc2c1c(=O)n(CC(O)COc1ccccc1)c(=O)n2C (configuration not stated)	-7.1	15.3	0.13	1.4	-3.2	-4.0
CCn1c2ccccc2c2nnc(SCC(=O)N3CC(C)OC(C)C3)nc21 (configuration not stated)	-6.0	3.2	-0.0698	-8.82*	-4.4	2.0
COc1ccc(NC(=O)COC(=O)c2c3c(nc4ccccc24)CCCC3)cc1Cl	·	79.1*	·	-1.25	48.6*	-16.0
N#Cc1cc2c(nc1SCC(=O)Nc1sc3c(c1C#N)CCC3)CCC2	·	9.6	·	-0.316	-0.9	-3.0
Cn1c(=O)c2c(SC3CCCC3)nc(CC(C)(C)C)nc2n(C)c1=O	-16.3	·	0.0202	·	·	·
COc1ccc(Cn2c(C)nc3c(c2=O)c2nc4ccccc4nc2n3Cc2ccco2)cc1	-10.2	·	7.64*	·	·	·
COc1cc(C)nc2nc(SCc3ccccc3)nn12	·	3.9	·	-0.396	3.6	3.0
CCn1c(SCC(=O)Nc2nc(-c3ccccc3)cs2)nnc1-c1ccccc1	32.9	57.7*	-2.04	-0.516	8.9	-19.0
COc1ccc(CNC(=O)Cn2nc(C(F)(F)F)c3c2CCC3)cc1	1.3	17.7	0.329	-0.971	-8.2	3.0
